# In ChEMBL document CHEMBL4145683, “Total Synthesis and Structure-Activity Relationships Study of Odilorhabdins, a New Class of Peptides Showing Potent Antibacterial Activity” (J Med Chem, 2018):
# Non-standard residues stand in square brackets, D forms with d. Residues, ends and D or L forms follow the SMILES beside them. *: point of attachment. Dab(3S-OH) = NC[C@H](O)[C@H](N)C(=O)O; ΔZArg = N=C(N)NCC/C=C(\N)C(=O)O; aThr = C[C@H](O)[C@H](N)C(=O)O; dOrn = NCCC[C@@H](N)C(=O)O; Dab = NCC[C@H](N)C(=O)O; Abu = CC[C@H](N)C(=O)O; NH(CH2)4NH2 = NCCCCN*
# What was measured:
# Escherichia coli [1] = test: microbe, parasite or virus in culture; conditions: ATCC 25922
# Escherichia coli [2] = test: Inhibition of bacterial protein synthesis in cell-free Escherichia coli incubated for 1 hr and measured for every 20 mins by bacterial cell-free transcription-translation assay; type: functional
# Procedure, shortened: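 E. coli cell-free coupled transcription-translation used a GFP gene in pEXP5-CT as template, started with 1 μg plasmid in 50 μL reactions. Feed buffer was added at 30 min, with incubation at 30 °C. Fluorescence (ex 475/em 520 nm) was read every 20 min. IC50 was taken at 1 h after feed addition from a four-parameter log(inhibitor)–response fit. Duplicates.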
# Klebsiella pneumoniae = test: Antimicrobial activity against Klebsiella pneumoniae ATCC 43816 by broth microdilution method; type: functional; conditions: Klebsiella pneumoniae, ATCC 43816; read-out: MIC
# Procedure, shortened: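 Broth microdilution MIC per CLSI M07-A10, with inoculum prepared by direct colony suspension. Reference strains were from ATCC and NCTC.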
Compound,MIC (Escherichia coli [1]) [µg/mL],IC50 (Escherichia coli [2]; Escherichia coli) [nM],MIC (Klebsiella pneumoniae) [µg/mL],IC50 (Escherichia coli [2]) [nM]
N=C(N)NCC/C=C(\NC(=O)[C@H](CCCCN)NC(=O)[C@H](Cc1cnc[nH]1)NC(=O)[C@@H]1CCCN1C(=O)[C@@H](CCCN)NC(=O)CNC(=O)[C@@H](NC(=O)[C@H](CCN)NC(=O)[C@@H](N)CCCCN)[C@@H](O)CN)C(=O)N[C@@H](CCCCN)C(=O)NCCCCN (H-K[Dab][Dab(3S-OH)]G[dOrn]PHK[ΔZArg]K-{NH(CH2)4NH2}),> 64,5910,64,–
N=C(N)NCCC[C@H](NC(=O)[C@H](CCCCN)NC(=O)[C@H](Cc1cnc[nH]1)NC(=O)[C@@H]1CCCN1C(=O)[C@@H](CCCN)NC(=O)CNC(=O)[C@@H](NC(=O)[C@@H](NC(=O)[C@@H](N)CCCCN)[C@@H](O)CN)[C@@H](O)CN)C(=O)N[C@@H](CCCCN)C(=O)NCCCCN (H-K[Dab(3S-OH)][Dab(3S-OH)]G[dOrn]PHKRK-{NH(CH2)4NH2}),32,1530,8,–
GENTAMICIN,–,–,–,310
C[C@H](NC(=O)[C@@H]1CCCN1C(=O)[C@@H](CCCN)NC(=O)CNC(=O)[C@@H](NC(=O)[C@@H](NC(=O)[C@@H](N)CCCCN)[C@@H](O)CN)[C@@H](O)CN)C(=O)N[C@@H](CCCCN)C(=O)N/C(=C\CCNC(=N)N)C(=O)N[C@@H](CCCCN)C(=O)NCCCCN (H-K[Dab(3S-OH)][Dab(3S-OH)]G[dOrn]PAK[ΔZArg]K-{NH(CH2)4NH2}),8,390,8,–
CC[C@H]1OC(=O)[C@H](C)[C@@H](O[C@H]2C[C@@](C)(OC)[C@@H](O)[C@H](C)O2)[C@H](C)[C@@H](O[C@@H]2O[C@H](C)C[C@H](N(C)C)[C@H]2O)[C@](C)(O)C[C@@H](C)C(=O)[C@H](C)[C@@H](O)[C@]1(C)O [ERYTHROMYCIN],–,2120,–,–
C/C=C(\NC(=O)[C@H](CCCCN)NC(=O)[C@H](Cc1cnc[nH]1)NC(=O)[C@@H]1CCCN1C(=O)[C@@H](CCCN)NC(=O)CNC(=O)[C@@H](NC(=O)[C@@H](NC(=O)[C@@H](N)CCCCN)[C@@H](O)CN)[C@@H](O)CN)C(=O)N[C@@H](CCCCN)C(=O)NCCCCN,16,830,8,–
C[C@H](NC(=O)/C(=C/CCNC(=N)N)NC(=O)[C@H](CCCCN)NC(=O)[C@H](Cc1cnc[nH]1)NC(=O)[C@@H]1CCCN1C(=O)[C@@H](CCCN)NC(=O)CNC(=O)[C@@H](NC(=O)[C@@H](NC(=O)[C@@H](N)CCCCN)[C@@H](O)CN)[C@@H](O)CN)C(=O)NCCCCN (H-K[Dab(3S-OH)][Dab(3S-OH)]G[dOrn]PHK[ΔZArg]A-{NH(CH2)4NH2}),8,1040,8,–
C[C@H](NC(=O)[C@H](Cc1cnc[nH]1)NC(=O)[C@@H]1CCCN1C(=O)[C@@H](CCCN)NC(=O)CNC(=O)[C@@H](NC(=O)[C@@H](NC(=O)[C@@H](N)CCCCN)[C@@H](O)CN)[C@@H](O)CN)C(=O)N/C(=C\CCNC(=N)N)C(=O)N[C@@H](CCCCN)C(=O)NCCCCN,16,1850,4,–
C[C@H](NC(=O)[C@H](CCCCN)NC(=O)[C@H](Cc1cnc[nH]1)NC(=O)[C@@H]1CCCN1C(=O)[C@@H](CCCN)NC(=O)CNC(=O)[C@@H](NC(=O)[C@@H](NC(=O)[C@@H](N)CCCCN)[C@@H](O)CN)[C@@H](O)CN)C(=O)N[C@@H](CCCCN)C(=O)NCCCCN (H-K[Dab(3S-OH)][Dab(3S-OH)]G[dOrn]PHKAK-{NH(CH2)4NH2}),> 64,2400,64,–
C[C@H](O)[C@H](NC(=O)[C@@H](N)CCCCN)C(=O)N[C@H](C(=O)NCC(=O)N[C@H](CCCN)C(=O)N1CCC[C@H]1C(=O)N[C@@H](Cc1cnc[nH]1)C(=O)N[C@@H](CCCCN)C(=O)N/C(=C\CCNC(=N)N)C(=O)N[C@@H](CCCCN)C(=O)NCCCCN)[C@@H](O)CN,> 64,> 40000,> 64,–
CC[C@H](NC(=O)[C@@H](NC(=O)[C@@H](N)CCCCN)[C@@H](O)CN)C(=O)NCC(=O)N[C@H](CCCN)C(=O)N1CCC[C@H]1C(=O)N[C@@H](Cc1cnc[nH]1)C(=O)N[C@@H](CCCCN)C(=O)N/C(=C\CCNC(=N)N)C(=O)N[C@@H](CCCCN)C(=O)NCCCCN (H-K[Dab(3S-OH)][Abu]G[dOrn]PHK[ΔZArg]K-{NH(CH2)4NH2}),4,730,4,–
NCCCC[C@H](NC(=O)[C@H](Cc1cnc[nH]1)NC(=O)[C@@H]1CCCN1C(=O)[C@@H](CCCN)NC(=O)CNC(=O)[C@@H](NC(=O)[C@@H](NC(=O)[C@@H](N)CCCCN)[C@@H](O)CN)[C@@H](O)CN)C(=O)O,> 64,10000,> 64,–
N=C(N)NCCC[C@@H](NC(=O)[C@H](CCCCN)NC(=O)[C@H](Cc1cnc[nH]1)NC(=O)[C@@H]1CCCN1C(=O)[C@@H](CCCN)NC(=O)CNC(=O)[C@@H](NC(=O)[C@@H](NC(=O)[C@@H](N)CCCCN)[C@@H](O)CN)[C@@H](O)CN)C(=O)N[C@@H](CCCCN)C(=O)NCCCCN (H-K[Dab(3S-OH)][Dab(3S-OH)]G[dOrn]PHK[dR]K-{NH(CH2)4NH2}),16,980,16,–
N=C(N)NCC/C=C(\NC(=O)[C@H](CCCCN)NC(=O)[C@H](Cc1cnc[nH]1)NC(=O)[C@@H]1CCCN1C(=O)[C@@H](CCCN)NC(=O)CNC(=O)[C@@H](N)[C@@H](O)CN)C(=O)N[C@@H](CCCCN)C(=O)NCCCCN,> 64,> 40000,> 64,–
NCCCC[C@H](N)C(=O)N[C@H](C(=O)N[C@H](C(=O)NCC(=O)N[C@H](CCCN)C(=O)N1CCC[C@H]1C(=O)N[C@@H](Cc1cnc[nH]1)C(=O)O)[C@@H](O)CN)[C@@H](O)CN,> 64,9600,> 64,–
N=C(N)NCC/C=C(\NC(=O)[C@H](CCCCN)NC(=O)[C@H](Cc1cnc[nH]1)NC(=O)[C@@H]1CCCN1C(=O)[C@@H](CCCN)NC(=O)CNC(=O)[C@@H](NC(=O)[C@H](CO)NC(=O)[C@@H](N)CCCCN)[C@@H](O)CN)C(=O)N[C@@H](CCCCN)C(=O)NCCCCN,> 64,> 40000,> 64,–
C[C@H](O)[C@H](NC(=O)[C@@H](NC(=O)[C@@H](N)CCCCN)[C@@H](O)CN)C(=O)NCC(=O)N[C@H](CCCN)C(=O)N1CCC[C@H]1C(=O)N[C@@H](Cc1cnc[nH]1)C(=O)N[C@@H](CCCCN)C(=O)N/C(=C\CCNC(=N)N)C(=O)N[C@@H](CCCCN)C(=O)NCCCCN (H-K[Dab(3S-OH)][aThr]G[dOrn]PHK[ΔZArg]K-{NH(CH2)4NH2}),8,1000,8,–
N=C(N)NCC/C=C(\NC(=O)[C@H](CCCCN)NC(=O)[C@H](Cc1cnc[nH]1)NC(=O)[C@@H]1CCCN1C(=O)[C@@H](CCCN)NC(=O)CNC(=O)[C@@H](NC(=O)[C@@H](N)[C@@H](O)CN)[C@@H](O)CN)C(=O)N[C@@H](CCCCN)C(=O)NCCCCN,> 64,> 40000,> 64,–
C[C@H](NC(=O)[C@@H](N)CCCCN)C(=O)N[C@H](C(=O)NCC(=O)N[C@H](CCCN)C(=O)N1CCC[C@H]1C(=O)N[C@@H](Cc1cnc[nH]1)C(=O)N[C@@H](CCCCN)C(=O)N/C(=C\CCNC(=N)N)C(=O)N[C@@H](CCCCN)C(=O)NCCCCN)[C@@H](O)CN,> 64,4500,> 64,–
C[C@H](NC(=O)[C@@H](CCCN)NC(=O)CNC(=O)[C@@H](NC(=O)[C@@H](NC(=O)[C@@H](N)CCCCN)[C@@H](O)CN)[C@@H](O)CN)C(=O)N[C@@H](Cc1cnc[nH]1)C(=O)N[C@@H](CCCCN)C(=O)N/C(=C\CCNC(=N)N)C(=O)N[C@@H](CCCCN)C(=O)NCCCCN (H-K[Dab(3S-OH)][Dab(3S-OH)]G[dOrn]AHK[ΔZArg]K-{NH(CH2)4NH2}),16,2410,32,–
N=C(N)NCC/C=C(\NC(=O)[C@H](CCCCN)NC(=O)[C@H](Cc1cnc[nH]1)NC(=O)[C@@H]1CCCN1C(=O)[C@@H](CCCN)NC(=O)CNC(=O)[C@H](CO)NC(=O)[C@@H](NC(=O)[C@@H](N)CCCCN)[C@@H](O)CN)C(=O)N[C@@H](CCCCN)C(=O)NCCCCN (H-K[Dab(3S-OH)]SG[dOrn]PHK[ΔZArg]K-{NH(CH2)4NH2}),4,660,4,–
CN[C@@H]1[C@H](O)[C@H](NC)[C@H]2O[C@@]3(O)C(=O)C[C@@H](C)O[C@H]3O[C@@H]2[C@H]1O [SPECTINOMYCIN],–,990,–,–
N=C(N)NCC/C=C(\NC(=O)[C@H](CCCCN)NC(=O)[C@H](Cc1cnc[nH]1)NC(=O)[C@@H]1CCCN1C(=O)[C@@H](CCCN)NC(=O)CNC(=O)[C@H](CCN)NC(=O)[C@@H](NC(=O)[C@@H](N)CCCCN)[C@@H](O)CN)C(=O)N[C@@H](CCCCN)C(=O)NCCCCN (H-K[Dab(3S-OH)][Dab]G[dOrn]PHK[ΔZArg]K-{NH(CH2)4NH2}),4,1100,4,–
O=C(N[C@H](CO)[C@H](O)c1ccc([N+](=O)[O-])cc1)C(Cl)Cl [CHLORAMPHENICOL],–,7740,–,–
